Screens from PubChem.
Sampled rows, rich in hits. Any-hit rate of the full collection: about 3.1%.
PAX8 reporter: lowers PAX8-driven luciferase in RMG-I cells | RMG-I TPO-luciferase reporter, SteadyGlo, 24 h | inhibition, % at 12.6 µM | actives 1.2% (n = 360,000);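 active means mean replicate inhibition at least 60% with every replicate also reaching 60%; inconclusive means only one of the two criteria is met; inactive means mean below 60% and not all replicates reaching 60%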;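 further: luciferase light reporting Pax8 driven TPO promoter activity; plate controls were median of neutral control wells for no effect and mitoxantrone controls for full effect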
PGC1a acetyl inh: lowers PGC1a acetylation signal in U2OS cells. AlphaScreen anti-acetyl-lysine; with virally co-expressed GCN5 acetyltransferase. inhibition, % at 15.6 µM. actives 0.17% (n = 350,000);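 active means every replicate shows inhibition of at least 40%; inconclusive means mean inhibition at least 40% but some replicate below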;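 further: 0% = neutral control wells and 100% = positive control wells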
Env fusion inh: blocks HIV Env-driven cell-cell fusion. actives 1.1% (n = 360,000). inhibition, % at 12.3 µM. HeLa-JRFL Env/CEM21 cell fusion, luciferase;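 active means mean replicate inhibition score of at least 50 and every replicate individually at or above 50; inconclusive means only one of the two criteria met; inactive means mean below 50 and not all replicates reaching 50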;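 further: 0% = plate neutral controls and 100% = maraviroc near 300 nM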
FN deposition inh: fibronectin deposition inhibition | actives 0.086% (n = 350,000) | AID 743247 | inhibition, % at 12.6 µM | AH1F fibroblasts, Alexa488-fibronectin deposition fluorescence, overnight;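 active means mean inhibition across replicates of 30% or more, regardless of how many single replicates reach that level; inconclusive means mean under 30% yet at least half of replicates reach 30%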;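 further: positive control wells lacked labelled fibronectin entirely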
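Schedule: 1 h cell adhesion before compound, then overnight fibronectin incubation; test system: AH1F fibroblast monolayer depositing Alexa488-labelled fibronectin into matrix; quantity: 10000 AH1F cells per well; probe or stimulus: fluorescent fibronectin at 24 nM final; signal: fluorescence, ex 485 nm, em 525 nm; evaluation: percent inhibition as loss of matrix-bound fibronectin fluorescence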
EWS-Fli inh: blocks EWS/Fli oncoprotein-driven transcription | actives 0.67% (n = 350,000) | AID 651661 | A673 NR0B1-luciferase reporter, viability-normalised | inhibition, % at 12.6 µM;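 active means mean inhibition of at least 50% after viability correction, with every replicate also passing that limit; inconclusive means mean reaches 50% but only one of two replicates passes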;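 further: firefly luciferase signal divided by Alamar Blue viability fluorescence both relative to DMSO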
FGF22 binding: binders of recombinant human FGF22 by thermal shift. SYPRO orange fluorescence; percent of sucrose octasulfate shift, DMSO zero. activity (Tm shift, normalised), % at 9.99 µM. actives 1.5% (n = 340,000). AID 651658;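 active means mean Tm shift, scaled 0 neutral to 100 positive control, at about 1.3% or above, every replicate too, limit read from the data; inconclusive means no clear call, values can overlap the other calls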
Target sequence (Q9HCT0 whole entry, looked up): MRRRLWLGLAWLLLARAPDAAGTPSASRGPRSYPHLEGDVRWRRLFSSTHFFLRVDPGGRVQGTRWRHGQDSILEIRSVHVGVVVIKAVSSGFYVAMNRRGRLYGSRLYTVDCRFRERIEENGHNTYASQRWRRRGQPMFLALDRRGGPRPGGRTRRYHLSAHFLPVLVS
Active calls of the source: *; ? = inconclusive; · = not tested or not shown; [ ] = another dose, or the depositor's remark.

SMILES	PAX8 reporter	PGC1a acetyl inh	Env fusion inh	FN deposition inh	EWS-Fli inh	FGF22 binding
O=C(Cn1nnc(-c2ccccc2)n1)NCc1cccs1	·	-13.6	·	·	·	·
CCN(CC)CCN1C(=O)/C(=C\c2ccc(Cl)c([N+](=O)[O-])c2)SC1=Nc1ccc(OC)cc1	54.0	·	-268.2	4.0	59.7*	-0.9
C[C@@H]1CN([C@H](C)CO)C(=O)c2cc(-c3cccc(F)c3)cnc2O[C@H]1CN(C)C(=O)C1CC1	·	·	·	-1.3	·	·
Cn1nc(C(=O)Nc2nc(-c3ccccn3)cs2)c2ccccc2c1=O	-5.2	10.0	-35.9	·	13.3	-0.2
CCOC(=O)c1sc(NC(=O)CSc2nc3cccnc3n2C)nc1C	0.6	3.9	38.8	3.2	-9.0	0.1
CC(C)CN(C(=O)CN1CCCCCC1)c1c(N)n(CC(C)C)c(=O)[nH]c1=O	18.8	2.5	7.9	4.2	-10.4	41.6
CCOC(=O)c1cccc(NS(=O)(=O)c2ccc(NC(C)=O)cc2)c1	4.7	25.5	106.0*	·	·	·
OC[C@H]1[C@@H](c2ccc(C#CC3(O)CCCC3)cc2)[C@H]2CN(Cc3cccnc3)CCCCN21	-6.3	6.1	·	·	-9.3	0.0
O=C(C[C@H]1CC[C@H]2[C@@H](COC[C@H](O)CN2C(=O)Nc2ccc(C(F)(F)F)cc2)O1)NC1Cc2ccccc2C1	73.6*	16.1	11.8[16.7 µM]	-19.3	9.7	0.0
COc1ccccc1CNCC(=O)Nc1cc(S(=O)(=O)N2CCCCC2)ccc1C	2.0	·	24.8	-1.9	8.4	0.0
CCN1CCN(Cc2ccc(NC(=O)c3ccc(C)c(NC(=O)c4nccn4C)c3)cc2C(F)(F)F)CC1	6.5	-2.5	6.7	1.3	4.8	-0.1
CCOc1ccc2c(CC)cc(=O)oc2c1OCC	101.9*	6.7	·	4.1	-4.6	0.2
N=c1c2c(-c3ccccc3)c(-c3ccccc3)n(Cc3ccco3)c2ncn1CCCN1CCOCC1	?	-8.6	74.7*	3.9	5.2	42.0
Cc1cc(C(=O)NCC(=O)OCC(=O)NCCc2ccccc2)ccc1[N+](=O)[O-]	-0.2	3.6	-3.0	·	9.8	43.8*
CCN(C(=O)COC(=O)c1ccc(Cl)c(N)c1)C1CCS(=O)(=O)C1 (centres undefined)	-6.7	6.4	4.6	-0.7	18.1	43.1*
O=C(NC1CCCCC1)N[C@H]1C=C[C@H](CC(=O)N2CCOCC2)O[C@@H]1CO	·	1.9	·	·	·	-0.5
CC(=O)NC(c1ccc(C)cc1)c1cc([N+](=O)[O-])c2cccnc2c1O (centres undefined)	0.8	·	47.8*	8.1	0.4	0.2
CCC(C)(C)NC(=O)C(c1ccc(C)cc1)N(CC1CCCO1)C(=O)CNC(=O)c1cccs1 (centres undefined)	·	11.0	23.1	2.2	·	·
Cc1noc(C)c1NC(=O)Nc1cccc2c1O[C@@H](CN(C)C)[C@@H](C)CN([C@@H](C)CO)C2=O	6.3	7.0	·	·	2.8	0.0
O=C(CCn1nnc2ccccc21)NNC(=O)C1CCCCC1	-0.6	-5.1	1.4	-10.9	-2.7	·
CCN(CC)S(=O)(=O)c1cccc(-c2nnc(SCC(=O)NC)n2N)c1	-3.8	·	-0.9	7.9	1.8	43.8*
COc1ccc(NC(=O)C2CCN(c3nc(C)nc4c3CCC4)CC2)cc1	18.6	·	54.2*	-1.1	·	·
CSc1ccc(COC(=O)c2cc([N+](=O)[O-])ccc2N2CCOCC2)cc1	96.5*	·	·	-29.3	55.2*	-0.1
Cc1nnc(SCC2=C(C(=O)O)N3C(=O)C(NC(=O)Cn4ncc(Cl)c4C)C3SC2)s1 (centres undefined)	-2.5	14.7	3.8	1.3	5.0	43.0*
CC1CC(=O)c2c(cc3c(-c4c(O)cc(O)c5c(O)c6c(cc45)OC(C)CC6=O)c(O)cc(O)c3c2O)O1 (centres undefined)	·	63.4*	·	·	·	·
SMILES	PAX8 reporter	PGC1a acetyl inh	Env fusion inh	FN deposition inh	EWS-Fli inh	FGF22 binding
COc1ccc(N(CC(=O)Nc2ccccc2C(=O)N2CCOCC2)S(=O)(=O)c2ccc(F)cc2)cc1	-6.0	0.8	17.1	10.3	·	·
C[C@H](CO)N1C[C@H](C)[C@@H](CN(C)Cc2ccc(Cl)c(Cl)c2)Oc2ccc(NC(=O)Nc3ccc(F)cc3)cc2CC1=O	83.9*	10.1	13.4[16.7 µM]	-16.5	63.0*	0.2
Cc1cc(C(=O)Nn2c(C)nc3ccccc3c2=O)ccc1[N+](=O)[O-]	2.0	·	-4.3	3.6	-1.9	0.4
CN1/C(=C\C(=S)Nc2ccccc2)C(C)(C)c2ccccc21	19.4	-4.1	52.9*	0.1	1.0	0.0
COc1ccccc1N1CCN(CCCC(=O)c2ccc(F)cc2)CC1	-4.4	7.9	-10.8	4.8	-4.3	-0.3
CCCC(=O)NC(c1ccccc1Cl)c1ccc2cccnc2c1O (centres undefined)	86.1*	22.8	-65.6	2.7	23.4	0.0
CCCCCCCCN1C(=O)[C@H](CC(=O)N2CCCCC2)C[C@@]2(C(=O)OCC)CCCC=C12	-5.1	·	89.2*	-0.6	12.7	-0.4
CNC(=O)c1ccc(NC(=O)/C=C/c2cccc(F)c2)cc1	-89.1	·	-26.1	-16.7	-53.5	44.1*
Cc1noc(C)c1S(=O)(=O)Nc1ccc2c(c1)CC(=O)N([C@@H](C)CO)C[C@@H](C)[C@@H](CN(C)C(=O)NC(C)C)O2	-1.8	3.4	14.3[16.7 µM]	-1.0	0.1	-0.4
O=C(C1CCOCC1)N1C[C@@H]2[C@H](c3ccccc31)[C@@H](CO)N2C(=O)Nc1cccc(F)c1	-11.3	-3.0	·	4.2	0.0	0.0
O=C(c1ccc(Br)cc1)C(CN1CCOCC1)c1ccccc1 (centres undefined)	39.4	·	-38.0	34.2*	40.8	0.0
CCCNC(=O)Nc1ccc2c(c1)OC[C@H](C)N(Cc1ccc(-c3ccccn3)cc1)C[C@@H](C)[C@@H](OC)CN(C)C2=O	100.1*	3.9	·	-3.9	23.6	0.2
C[C@H]1CN([C@@H](C)CO)C(=O)Cc2cc(NC(=O)Cn3cnnn3)ccc2O[C@@H]1CN(C)Cc1ccc(Cl)c(Cl)c1	1.7	-4.1	·	-2.2	68.7*	0.1
COc1ccc(C(=O)Nc2nc3ccccc3s2)cc1	-16.7	·	-273.4	-5.5	61.1*	0.7
